Experimental data from ChEMBL document CHEMBL1157190, “Design, synthesis, and anticonvulsant activity of N-phenylamino derivatives of 3,3-dialkyl-pyrrolidine-2,5-diones and hexahydro-isoindole-1,3-diones” (Bioorg Med Chem, 2008).
The source made the active and inactive calls. The rule behind the calls is not given here.

Tests used:
[1] = tested on: Mus musculus; assay: Anticonvulsant activity in ip dosed CF1 albino mouse assessed as inhibition of maximal electroshock-induced electrical stimulus after 0.5 hr; assay type: functional
In short: (§1)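 Male CF-1 mice injected intraperitoneally at 30, 100 and 300 mg/kg, suspended in 0.5% methylcellulose/water. MES or subcutaneous pentylenetetrazole challenge at 0.5 and 4 h; selected compounds also at 1 or 2 h.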

[2] = tested on: Mus musculus; assay: Neurotoxicity in ip dosed CF1 albino mouse after 0.5 hr by rotarod test; assay type: toxicity, organism-based; conditions: in vivo
In short: (§2)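 CF-1 mice given 30, 100 or 300 mg/kg ip in 0.5% methylcellulose/water, examined at 0.5 and 4 h. Rotorod test: neurotoxicity is the inability to keep equilibrium on the rod for a given time. Value is the minimum dose giving motor impairment; a dash means none at 300 mg/kg.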

[3] = Lipophilicity, log kw of compound by RP-HPLC; assay type: physicochemical
In short: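 RP-HPLC on a C18 end-capped column at room temperature, with UV detection at 214 nm and uracil as the unretained marker. Capacity factor k = (tr − t0)/t0, from the mean of three measurement sets. log k extrapolated to 100% water (log k = log kw − Sφ) to give log kw.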

[4] = tested on: Mus musculus; assay: Anticonvulsant activity in ip dosed CF1 albino mouse assessed as inhibition of subcutaneous pentylenetetrazole-induced electrical stimulus at 300 mg/kg after 0.5 hr; assay type: functional, organism-based; design: dose 300 mg/kg; in short: as §1
[5] = tested on: Mus musculus; assay: Anticonvulsant activity in ip dosed CF1 albino mouse assessed as inhibition of maximal electroshock-induced electrical stimulus at 300 mg/kg after 4 hrs; assay type: functional, organism-based; design: dose 300 mg/kg; in short: as §1
[6] = tested on: Mus musculus; assay: Anticonvulsant activity in ip dosed CF1 albino mouse assessed as inhibition of subcutaneous pentylenetetrazole-induced electrical stimulus at 300 mg/kg after 4 hrs; assay type: functional, organism-based; design: dose 300 mg/kg; in short: as §1
[7] = tested on: Mus musculus; assay: Neurotoxicity in ip dosed CF1 albino mouse at 300 mg/kg after 4 hrs by rotarod test; assay type: toxicity, organism-based; design: dose 300 mg/kg, route intraperitoneal; conditions: in vivo; in short: as §2
[8] = tested on: Mus musculus; assay: Anticonvulsant activity in ip dosed CF1 albino mouse assessed as inhibition of subcutaneous pentylenetetrazole-induced electrical stimulus after 0.5 hr; assay type: functional; in short: as §1
[9] = tested on: Mus musculus; assay: Anticonvulsant activity in ip dosed CF1 albino mouse assessed as inhibition of maximal electroshock-induced electrical stimulus at 300 mg/kg after 0.5 hr; assay type: functional, organism-based; design: dose 300 mg/kg; in short: as §1
[10] = tested on: Mus musculus; assay: Anticonvulsant activity in ip dosed CF1 albino mouse assessed as inhibition of maximal electroshock-induced electrical stimulus after 4 hrs; assay type: functional; in short: as §1
[11] = tested on: Rattus norvegicus; assay: Anticonvulsant activity in Sprague-Dawley rat assessed as protection against seizure at 30 mg/kg, po after 0.5 hr by maximal electroshock test; assay type: functional
In short: (§3)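 Male Sprague–Dawley rats; compound suspended in 0.5% methylcellulose/water and given orally at a fixed 30 mg/kg, four rats per time point. MES test run at 0.25, 0.5, 1, 2 and 4 h after dosing, with motor impairment checked in parallel. Read-out: number of rats of four protected.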

[12] = tested on: Rattus norvegicus; assay: Anticonvulsant activity in Sprague-Dawley rat assessed as protection against seizure at 30 mg/kg, po after 4 hrs by maximal electroshock test; assay type: functional; in short: as §3
[13] = tested on: Rattus norvegicus; assay: Anticonvulsant activity in Sprague-Dawley rat assessed as protection against seizure at 50 mg/kg, po after 0.5 hr by subcutaneous pentylenetetrazole test; assay type: functional
In short: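 Male Sprague–Dawley rats dosed orally at 50 mg/kg as a 0.5% methylcellulose/water suspension, four animals per time point. Convulsant given subcutaneously at 0.25, 0.5, 1, 2 and 4 h after dosing; rotorod motor impairment assessed in parallel. Read-out: number of rats of four protected.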

[14] = tested on: Mus musculus; assay: Anticonvulsant activity in ip dosed CF1 albino mouse assessed as inhibition of subcutaneous pentylenetetrazole-induced electrical stimulus after 4 hrs; assay type: functional; in short: as §1
[15] = tested on: Mus musculus; assay: Neurotoxicity in ip dosed CF1 albino mouse after 4 hrs by rotarod test; assay type: toxicity, organism-based; conditions: in vivo; in short: as §2
[16] = tested on: Rattus norvegicus; assay: Anticonvulsant activity in Sprague-Dawley rat assessed as protection against seizure at 30 mg/kg, po after 0.25 hr by maximal electroshock test; assay type: functional; in short: as §3
[17] = tested on: Rattus norvegicus; assay: Anticonvulsant activity in Sprague-Dawley rat assessed as protection against seizure at 30 mg/kg, po after 1 hr by maximal electroshock test; assay type: functional; in short: as §3
[18] = tested on: Mus musculus; assay: Neurotoxicity in ip dosed CF1 albino mouse at 300 mg/kg after 0.5 hr by rotarod test; assay type: toxicity, organism-based; design: dose 300 mg/kg, route intraperitoneal; conditions: in vivo; in short: as §2
[19] = tested on: Rattus norvegicus; assay: Anticonvulsant activity in Sprague-Dawley rat assessed as protection against seizure at 30 mg/kg, po after 2 hrs by maximal electroshock test; assay type: functional; in short: as §3

| Compound | Activity [1] [mg/kg] | Activity [2] [mg/kg] | log K [3] | Activity [4] | Activity [5] | Activity [6] | Activity [7] | Activity [8] [mg/kg] | Activity [9] | Activity [10] [mg/kg] | Activity [11] | Activity [12] | Activity [13] | Activity [14] [mg/kg] | Activity [15] [mg/kg] | Activity [16] | Activity [17] | Activity [18] | Activity [19] |
| --- | --- | --- | --- | --- | --- | --- | --- | --- | --- | --- | --- | --- | --- | --- | --- | --- | --- | --- | --- |
| CCC1(CC)CC(=O)N(Nc2ccc(C)cc2)C1=O | 300 | 100 | 1.999 | inactive | inactive | inactive | Not Active |  |  |  |  |  |  |  |  |  |  |  |  |
| CCCC1(C)CC(=O)N(Nc2cccc(Cl)c2)C1=O (stereo not given) | 300 | 100 | 2.401 |  | inactive | inactive | Not Active | 300 |  |  |  |  |  |  |  |  |  |  |  |
| CCCC1(C)CC(=O)N(Nc2ccccc2Cl)C1=O (stereo not given) | 300 | 300 | 2.364 |  | inactive | inactive | Not Active | 300 |  |  |  |  |  |  |  |  |  |  |  |
| CCC1(CC)CC(=O)N(Nc2ccccc2Cl)C1=O |  | 100 | 2.244 |  | inactive | inactive | Not Active | 300 | inactive |  |  |  |  |  |  |  |  |  |  |
| CC1(C)CC(=O)N(Nc2ccc(Cl)cc2Cl)C1=O |  | 100 | 2.179 |  |  |  |  | 100 |  | 100 | inactive | inactive | inactive |  |  |  |  |  |  |
| CCCCC1(C)CC(=O)N(Nc2ccc(Cl)cc2Cl)C1=O (stereo not given) | 100 | 100 | 2.896 |  | inactive | inactive | Not Active | 100 |  |  |  |  |  |  |  |  |  |  |  |
| CCC1(CC)CC(=O)N(Nc2ccccc2)C1=O |  | 300 | 1.826 | inactive | inactive | inactive | Not Active |  | inactive |  |  |  |  |  |  |  |  |  |  |
| CC1(C)CC(=O)N(Nc2ccc(Cl)cc2)C1=O | 100 | 300 | 2.08 |  |  |  |  | 100 |  | 300 |  |  |  | 300 | 300 |  |  |  |  |
| CCC1(C)CC(=O)N(Nc2ccc(Cl)cc2)C1=O (stereo not given) | 100 | 100 | 2.201 |  | inactive | inactive |  | 300 |  |  |  | 25% |  |  | 300 | inactive | 25% |  |  |
| CCCCC1(C)CC(=O)N(Nc2ccccc2Cl)C1=O (stereo not given) | 300 | 300 | 2.566 |  | inactive | inactive | Not Active | 300 |  |  |  |  |  |  |  |  |  |  |  |
| O=C1C2CCCCC2C(=O)N1Nc1ccc(Cl)cc1 (stereo not given) |  |  | 2.224 |  | inactive | inactive | Not Active | 100 | inactive |  |  |  |  |  |  |  |  | Not Active |  |
| CCCC1(C)CC(=O)N(Nc2ccc(Br)cc2)C1=O (stereo not given) | 100 | 300 | 2.403 |  |  |  |  | 300 |  | 300 |  | inactive |  |  | 300 |  |  |  |  |
| CCC1(C)CC(=O)N(Nc2ccc(C)cc2)C1=O (stereo not given) | 300 | 300 | 1.928 |  | inactive | inactive | Not Active | 300 |  |  |  |  |  |  |  |  |  |  |  |
| CCC1(C)CC(=O)N(Nc2ccccc2)C1=O (stereo not given) | 300 | 100 | 1.695 |  |  |  |  | 300 |  |  |  | inactive | inactive |  |  |  |  |  | inactive |
| O=C1C2CCCCC2C(=O)N1Nc1cccc(Cl)c1 (stereo not given) |  | 300 | 2.173 |  | inactive | inactive | Not Active | 300 | inactive |  |  |  |  |  |  |  |  |  |  |
| CCC1(C)CC(=O)N(Nc2ccccc2C)C1=O (stereo not given) | 300 | 100 | 1.864 | inactive | inactive | inactive |  |  |  |  |  |  |  |  | 100 |  |  |  |  |
| CCC1(C)CC(=O)N(Nc2cccc(Cl)c2)C1=O (stereo not given) | 300 | 300 | 2.183 |  |  |  |  |  |  |  |  | inactive | inactive |  |  |  | inactive |  | inactive |
| CC1(C)CC(=O)N(Nc2ccccc2Cl)C1=O | 100 | 30 | 1.876 |  | inactive | inactive | Not Active | 300 |  |  |  |  |  |  |  |  |  |  |  |
| CCC1(C)CC(=O)N(Nc2ccccc2Cl)C1=O (stereo not given) | 300 | 300 | 2.029 | inactive | inactive | inactive | Not Active |  |  |  |  |  |  |  |  |  |  |  |  |
| CCC1(CC)CC(=O)N(Nc2ccc(Br)cc2)C1=O |  |  | 2.221 | inactive | inactive | inactive | Not Active |  | inactive |  |  |  |  |  |  |  |  | Not Active |  |
| CNN1C(=O)CC(C)(C)C1=O |  |  |  | inactive | inactive | inactive | Not Active |  | inactive |  |  |  |  |  |  |  |  | Not Active |  |
| O=C1C2CCCCC2C(=O)N1Nc1ccc(Cl)cc1Cl (stereo not given) |  | 300 | 2.425 | inactive |  | inactive |  |  |  | 100 |  |  |  |  | 300 |  |  |  |  |
| CCCC1(C)CC(=O)N(Nc2ccc(Cl)cc2)C1=O (stereo not given) | 100 | 100 | 2.445 |  |  |  |  | 100 |  | 300 |  | inactive |  |  | 300 |  |  |  |  |
| CCCCC1(C)CC(=O)N(Nc2ccc(Cl)cc2)C1=O (stereo not given) |  | 300 | 2.638 | inactive | inactive | inactive | Not Active |  | inactive |  |  |  |  |  |  |  |  |  |  |
| CCC1(C)CC(=O)N(Nc2ccc(Br)cc2)C1=O (stereo not given) | 300 | 300 | 2.024 |  | inactive |  | Not Active | 300 |  |  | 50% | 25% |  | 100 |  | 75% | 50% |  | 50% |
| O=C1C2CCCCC2C(=O)N1Nc1ccccc1Cl (stereo not given) |  |  | 2.162 | inactive | inactive | inactive | Not Active |  | inactive |  |  |  |  |  |  |  |  | Not Active |  |
| Cc1ccc(NN2C(=O)CC(C)(C)C2=O)cc1 | 300 | 100 | 1.642 |  | inactive | inactive | Not Active | 300 |  |  |  |  |  |  |  |  |  |  |  |
